According to ChEMBL document CHEMBL4732051, “The discovery of potent small molecule activators of human STING” (Eur J Med Chem, 2021):
Activity calls are given as the source filed them. The rule behind the calls is not given here.

Assays:
[1] = target: T1, Stimulator of interferon genes protein (Homo sapiens, UniProt Q86WV6); test: Activation of wild-type human STING expressed in HEK293T cells assessed as IRF3 reporter activation measured after 20 hrs by luciferase reporter gene assay; type: cell-based
[2] = target: T1, Stimulator of interferon genes protein; test: Activation of human STING in human PBMC cells assessed as induction of CXCL10 expression at 10 uM incubated upto 24 hrs and measured by qt-PCR analysis; type: cell-based; conditions: filed as activator, time hrs <=24
In short: (§1)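 2 x 10^5 freshly isolated human PBMC from healthy donors, separated on Histopaque, given a single compound concentration. Harvested early (6 hr) or late (20h). Cytokine mRNA read by qRT-PCR as relative normalized expression (fold) against vehicle-treated cells.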

[3] = target: T1, Stimulator of interferon genes protein; test: Activation of human STING in human PBMC cells assessed as induction of TNFalpha expression at 10 uM measured by qt-PCR analysis; type: cell-based; conditions: filed as activator; in short: as §1
[4] = target: T2, Stimulator of interferon genes protein (Mus musculus) (UniProt Q3TBT3); test: Activation of mouse STING
T2 sequence (whole entry): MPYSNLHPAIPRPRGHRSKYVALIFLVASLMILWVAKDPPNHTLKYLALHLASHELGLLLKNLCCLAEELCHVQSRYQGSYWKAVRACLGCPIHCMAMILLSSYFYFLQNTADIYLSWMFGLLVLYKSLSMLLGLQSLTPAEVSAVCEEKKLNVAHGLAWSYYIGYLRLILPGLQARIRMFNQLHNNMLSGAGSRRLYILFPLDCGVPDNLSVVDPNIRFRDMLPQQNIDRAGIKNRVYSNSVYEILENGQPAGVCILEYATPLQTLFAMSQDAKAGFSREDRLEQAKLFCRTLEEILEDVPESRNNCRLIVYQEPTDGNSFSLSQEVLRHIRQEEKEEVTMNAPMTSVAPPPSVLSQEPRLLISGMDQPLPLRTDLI

[5] = Volume of distribution in BALB/c mouse at 5 mg/kg, iv measured up to 24 hrs by LC-MS/MS analysis; type: ADME, organism-based; conditions: in vivo
In short: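 Overnight-fasted mice, randomized, n=3 per group, each given a single dose by lateral tail vein (iv) or oral gavage. Blood (50 μl per point, under isoflurane) was taken from the retro-orbital plexus. Sampling was at 2 min–24 h after iv and 5 min–24 h after oral dosing. Plasma was separated at 1500 x g for 15 min at 4 °C, stored at -80 °C, and analysed by LCMS.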

[6] = test system: Stimulator of interferon genes protein (Homo sapiens), Q86WV6 [UNDEFINED MUTATION]; test: Activation of human STING R232 in A 172 cells assessed as phosphorylation of IRF-3 at (Ser396) at 10 uM incubated for 2 hrs and measured by Western blot analysis; type: cell-based; conditions: filed as activator
In short: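 Tumor cell lines or human primary cells carrying endogenous STING variants; STING KO cells as control. 10µM for 2 h, then lysed in RIPA with phosphatase and protease inhibitors. 10 μg protein on 10% SDS-PAGE, blotted for pSTING (Ser366), pIRF3 (Ser396), STING, IRF3 and actin, ECL detection.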

T1 sequence (Q86WV6 whole entry): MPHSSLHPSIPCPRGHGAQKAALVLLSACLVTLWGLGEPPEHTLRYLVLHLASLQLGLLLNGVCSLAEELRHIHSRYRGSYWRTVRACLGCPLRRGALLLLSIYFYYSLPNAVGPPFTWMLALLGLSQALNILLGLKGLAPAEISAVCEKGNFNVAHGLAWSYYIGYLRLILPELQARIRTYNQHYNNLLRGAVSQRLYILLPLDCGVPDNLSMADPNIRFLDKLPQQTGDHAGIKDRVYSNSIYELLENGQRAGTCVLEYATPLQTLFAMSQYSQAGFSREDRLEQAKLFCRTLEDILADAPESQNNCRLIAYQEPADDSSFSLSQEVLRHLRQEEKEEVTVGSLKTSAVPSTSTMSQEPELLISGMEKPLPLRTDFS
Chain of Stimulator of interferon genes protein (Homo sapiens), Q86WV6 [UNDEFINED MUTATION] (Q86WV6 whole entry, looked up, change not shown): as the sequence (Q86WV6 whole entry) above

EC50 [1]: 0.185 µM | Activity [4]: inactive | Vd [5]: 2.69 L/kg | Activity [6]: Active
Compound: CC1(C)C(=O)N(Cc2c(F)cccc2Cl)c2cc(C(=O)NCc3c(F)cc(F)cc3F)ccc21
Activity [2]: Active | Activity [3]: Active
